Reference: publication PMC6893110 (Molecular imaging and biology, 2020)
Values belong to the molecule of their own block, whether it stands above or below them.

Legend:
MCF-7 tumor xenografts = assay: In vivo tracer dilution; parameters: species or system athymic nude mice; settings: for reduction of [^124I]IPAG tumor uptake: 100-fold excess of IPAG
How it was run: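 MCF7-xenografted athymic nude mice (estradiol-supplemented, 100–300 mm³ tumors) got KI i.p. 1 h before i.v. co-injection. […] Mice were euthanised at 24, 48 or 72 h and organs weighed and gamma-counted. %ID/g was decay- and background-corrected.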

LNCaP tumors = assay: PET imaging blocking study in LNCaP tumor-bearing mice; assay type: in vivo, athymic nude mice; settings: 100-fold excess of cold IPAG co-injected with [^124I]IPAG
How it was run: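 LNCaP cells (5×10^6 in 1:1 Matrigel/medium) were grown s.c. on the hind limb of athymic nude mice for 3–5 weeks. Mice got 0.1% KI i.p. 1 h before i.v. tracer (200 μCi in 150 μL 0.5% ethanol/saline) co-injected with 100-fold excess unlabeled IPAG. Under 2% isoflurane, mice were imaged by microPET at 4, 24 and 72 h. %ID/g came from regions of interest drawn on the PET images.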

S1R [1] = biological target: S1R (Homo sapiens, UniProt Q99720); assay type: binding
Chain of S1R (Homo sapiens, UniProt Q99720) (Q99720 whole entry): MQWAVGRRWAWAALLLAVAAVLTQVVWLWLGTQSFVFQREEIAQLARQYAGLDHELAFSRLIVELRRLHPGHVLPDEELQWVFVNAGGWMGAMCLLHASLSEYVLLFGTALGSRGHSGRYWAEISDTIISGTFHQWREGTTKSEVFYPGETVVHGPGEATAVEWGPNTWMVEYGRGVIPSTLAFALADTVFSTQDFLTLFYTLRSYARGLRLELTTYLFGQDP

S1R [2] = settings: read-out: Kd for S1R; binding to S1R; no reference given; cited from earlier work
MCF7 tumor xenografts = assay: PET imaging of [^124I]IPAG in MCF7 tumor-bearing mice; assay type: in vivo, athymic nude mice
How it was run: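 Female athymic nude mice (n=5) carried estradiol-supported s.c. MCF7 xenografts on the right forelimb (100–300 mm³). They got 0.1% KI i.p. 1 h before i.v. tracer (200 μCi, 7.4 MBq, in 150 μL 0.5% ethanol/saline). Mice were anaesthetised with 2% isoflurane in air for 15 min and scanned by microPET at serial times up to 144 h post-injection. Images were read visually and tumor maximum pixel values recorded.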

[3] = Solubility of IPAG in assay media; assay type: physicochemical; settings: in both cell media and PBS
MCF7 tumors = assay: Ex vivo biodistribution of [^124I]IPAG in MCF7 tumor-bearing mice; parameters: species or system athymic nude mice; settings: n = 5
How it was run: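 Female athymic nude mice (6–8 wk) got s.c. 17β-estradiol pellets (0.75 mg) 72 h before s.c. forelimb implant of 1×10^7 MCF7 cells in 1:1 Matrigel/medium. Tumors were 100–300 mm³. Mice got 0.1% KI i.p. 1 h before i.v. tracer (20–30 μCi in 5% ethanol/0.9% saline) and were euthanised by CO₂ at 4, 24, 48 or 72 h. Organs were weighed and gamma-counted, with background and decay correction. Injected dose was taken from syringe activity before and after injection. Results are %ID/g, mean and SD.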

Compound: O=C(CCCN1CCC(O)(c2ccc(Cl)cc2)CC1)c1ccc(F)cc1 [haloperidol]
inhibition of [^124I]IPAG uptake in tumor (MCF-7 tumor xenografts; 3.5-fold excess of haloperidol i.v. with tracer, 72 h p.i.): about 3 fold

IC50 (S1R [1]): 4.7 to 14.1 nM
inhibitory constants in vitro (S1R [1]; competition against radioiodinated IPAG, sigma-1): nanomolar
clearance time from background organs (MCF7 tumor xenografts; PET imaging, mice): around 24 h
solubility [3]: poor solubility
Compound: N=C(Nc1ccc(I)cc1)NC1C2CC3CC(C2)CC1C3 (stereo not shown) [IPAG, 1-(4-iodophenyl)-3-(2-adamantyl)guanidine]
calculated %ID/g values (PET ROI) versus [^124I]IPAG alone (LNCaP tumors): significantly lower
Kd (S1R [2]): 9 nM
reduction of [^124I]IPAG tumor uptake (MCF-7 tumor xenografts; 24 h): 81.14%
reduction of [^124I]IPAG tumor uptake (MCF-7 tumor xenografts; 48 h): 88.74%

Compound: N=C(Nc1ccc([124I])cc1)NC1C2CC3CC(C2)CC1C3 (stereo not shown) [[^124I]IPAG, I-124 labeled 1-(4-iodophenyl)-3-(2-adamantyl)guanidine]
uptake at extended time post injection (PET imaging) (MCF7 tumor xenografts; 144 h post injection): ~ 0.17 % ID/g
%ID/g uptake in MCF7 tumors (MCF7 tumors; 4 h post i.v. injection): 1.53 ± 0.27 %ID/g
%ID/g uptake in MCF7 tumors (MCF7 tumors; 24 h post i.v. injection): 1.09 ± 0.24 %ID/g
%ID/g uptake in MCF7 tumors (MCF7 tumors; 48 h post i.v. injection): 0.94 ± 0.23 %ID/g
